Data published in publication PMC6800172 (The American journal of Chinese medicine, 2017).

Columns and labels:
human LNCaP/AR-Luc cells [1] = assay: LNCaP/AR-Luc xenograft growth in SCID-NSG mice; format: in vivo; conditions: decursinol 4.5 mg/mouse/day gavage, 7 days per week, vs vehicle
In short: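 Male SCID-NSG mice (n=20/group) received daily gavage in EPTG 3:6:1:20 (300 μL) starting 7 days before s.c. inoculation of 20,000 LNCaP/AR-Luc cells (1:1 Matrigel:serum-free medium, lower right flank). Caliper measurement twice weekly; volume = (L×W²)/2. Tumors weighed at necropsy. Only the 10 largest tumors per group were analyzed; mean ± SD.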

human LNCaP/AR-Luc cells [2] = assay: Lung metastasis of LNCaP/AR-Luc xenograft by ex vivo bioluminescence imaging; format: in vivo; conditions: SCID-NSG mice, decursinol 4.5 mg/mouse/day gavage; control 100% (10 out of 10)
[3] = Body weight and organ weight of tumor-bearing SCID-NSG mice; format: in vivo; conditions: decursinol 4.5 mg/mouse/day
[4] = test system: LNCaP/AR-luc xenograft tumor; assay: Histopathology of H&E stained xenograft tumor sections; format: in vivo, human; conditions: vs vehicle groups within each experiment
In short: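 Tumors dissected at necropsy and fixed in neutral-buffered formalin. H&E-stained sections were examined for necrotic areas, hemorrhage and intravascular cancer-cell emboli.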

[5] = Plasma decursinol by HPLC at 3 h after the last dose in SCID-NSG mice; format: in vivo, mouse
In short: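 Plasma was collected 3 h after the last daily gavage dose (4.5 mg/mouse in EPTG 3:6:1:20) from tumor-bearing male SCID-NSG mice. Plasma with chrysin internal standard was extracted twice with ethyl acetate, dried and reconstituted in methanol. HPLC used a C18 column at room temperature with a water/acetonitrile gradient (20–90% over 15 min, then 90% for 8 min) and diode-array detection at 330 nm.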

[6] = Stability of dosing preparation in EPTG excipient formula; format: physicochemical
Subchronic [7] = format: in vivo, mouse; conditions: for Body Weight / Organ height (Mean ± SD) Brain / Organ height (Mean ± SD) Heart / Organ height (Mean ± SD) Kidney / Organ height (Mean ± SD) Liver / Organ height (Mean ± SD) Lung / Organ height (Mean ± SD) Prostate / Organ height (Mean ± SD) Spleen / Organ height (Mean ± SD) Testes: male CD-1 mice, N=6
In short: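 24 male CD-1 mice (acclimated 2 weeks) were stratified by weight into 4 groups (N=6). They were gavaged daily, 7 days/week, for 4 weeks with 80, 120 or 160 mg/kg in EPTG 3:6:1:5, or 200 μL vehicle. Body weight was measured weekly, with the dose adjusted to it. At euthanasia organs were weighed, and plasma taken 3 h after the last dose was assayed by HPLC; […].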

Subchronic [8] = format: in vivo, mouse; conditions: 4 weeks; for Plasma biochemistry (Mean ± SD) ALB / Plasma biochemistry (Mean ± SD) ALP / Plasma biochemistry (Mean ± SD) ALT / Plasma biochemistry (Mean ± SD) AST / Plasma biochemistry (Mean ± SD) Amy / Plasma biochemistry (Mean ± SD) BUN / Plasma biochemistry (Mean ± SD) Chol / Plasma biochemistry (Mean ± SD) Gluc / Plasma biochemistry (Mean ± SD) T.Bili: male CD-1 mice, N=6
In short: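 After 4 weeks of daily gavage (80, 120 or 160 mg/kg in EPTG 3:6:1:5, or vehicle) in male CD-1 mice, heparinized blood was taken by cardiac puncture at euthanasia. Plasma ALT, AST, ALP, albumin, amylase, BUN, creatinine, glucose, cholesterol and total bilirubin were measured by a veterinary diagnostic laboratory.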

[9] = Single dose pharmacokinetic study in CD-1 mice; format: in vivo; conditions: male, CD-1, mouse, plasma, po, 120 mg/kg
In short: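 Male CD-1 mice (7 weeks, ≥1 week on AIN-93M diet) were given a single gavage of 120 mg/kg (3 mg/25 g) in 0.2 mL EPTG 3:6:1:5. Groups of 5–7 were killed at 0.1, 0.25, 0.5, 1, 2, 3, 6, 12 and 24 h. Heparinized cardiac blood was spun at 5000 g for 5 min. Plasma was extracted with ethyl acetate and run on HPLC. AUC0–24h was calculated noncompartmentally; mean ± SEM.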

[10] = DOH-3: 3 mg per 25 g body weight (120 mg/kg) daily gavage, 4 weeks
[11] = DOH-4: 4 mg per 25 g body weight (160 mg/kg) daily gavage, 4 weeks
[12] = DOH-3: 3 mg per 25 g body weight (120 mg/kg) daily gavage
[13] = DOH-4: 4 mg per 25 g body weight (160 mg/kg) daily gavage

## CC1(C)Oc2cc3oc(=O)ccc3cc2C[C@@H]1O [decursinol]
Human LNCaP/AR-Luc cells [1]
  decreased LNCaP/AR-Luc xenograft tumor growth (top 10 tumors): 75%
Human LNCaP/AR-Luc cells [2]
  lung metastasis rate: 60%
[3]; SCID-NSG mice, vs vehicle- or D/DA-treated mice
  weight of liver, kidney, testes and prostate at study termination: not statistically different
[3]; tumor-bearing SCID-NSG mice, noticeable at 7-8 weeks of treatment
  Body Weight: progressive body weight disadvantage
[4]
  necrosis extent in tumor sections: did not noticeably differ
[5]; SCID-NSG mice, 3 hours after the last dose
  plasma decursinol level, decursinol dosing over equi-molar D/DA dosing: 1.7 folds
[5]; male, SCID-NSG, mouse, plasma, oral, 4.5 mg/mouse
  concentration at 3 h: 4100 ng/mL
[6]; EPTG (3:6:1:20) formula
  time in uniformly dispersed state after dilution from stock concentrate: ≤ 20 min
[6]; new EPTG (3:6:1:5)
  time remaining as clear solution: more than 1 hour
Subchronic [7]; CD-1 mice, 80, 120, and 160 mg decursinol/kg daily gavage, 4 weeks, EPTG 3:6:1:5
  plasma decursinol level (3 h post last dose): increase in a dose-dependent manner
Subchronic [7]; CD-1 mice, daily gavage as high as 4 mg/25 g or 160 mg per kg, 4 weeks
  body weight change: did not cause body weight change
Subchronic [7]; CD-1 mice, subchronic dosing 4 weeks, 80-160 mg/kg
  weights of liver, kidney, prostate, spleen, lung, heart, testes and brain: did not affect
Subchronic [7]; [10]
  Body Weight: 35.97 ± 2.10 g
  Organ height (Mean ± SD) Brain: 0.53 ± 0.03 g
  Organ height (Mean ± SD) Heart: 0.19 ± 0.01 g
  Organ height (Mean ± SD) Kidney: 0.59 ± 0.08 g
  Organ height (Mean ± SD) Liver: 1.58 ± 0.14 g
  Organ height (Mean ± SD) Lung: 0.20 ± 0.02 g
  Organ height (Mean ± SD) Prostate: 0.10 ± 0.02 g
  Organ height (Mean ± SD) Spleen: 0.09 ± 0.02 g
  Organ height (Mean ± SD) Testes: 0.25 ± 0.03 g
Subchronic [7]; [11]
  Body Weight: 35.38 ± 1.71 g
  Organ height (Mean ± SD) Brain: 0.53 ± 0.02 g
  Organ height (Mean ± SD) Heart: 0.20 ± 0.01 g
  Organ height (Mean ± SD) Kidney: 0.60 ± 0.08 g
  Organ height (Mean ± SD) Liver: 1.54 ± 0.17 g
  Organ height (Mean ± SD) Lung: 0.22 ± 0.01 g
  Organ height (Mean ± SD) Prostate: 0.12 ± 0.02 g
  Organ height (Mean ± SD) Spleen: 0.09 ± 0.02 g
  Organ height (Mean ± SD) Testes: 0.24 ± 0.05 g
Subchronic [8]; CD-1 mice, among the 4 groups
  plasma biochemistry (ALP, AST, ALT, Amy, ALB, BUN, Gluc, Chol, T. Bili): not statistically different
Subchronic [8]; [12]
  Plasma biochemistry (Mean ± SD) ALB: 2.7 ± 0.2 g/dL
  Plasma biochemistry (Mean ± SD) ALP: 47.2 ± 14.6 U/L
  Plasma biochemistry (Mean ± SD) ALT: 34.3 ± 21.7 U/L
  Plasma biochemistry (Mean ± SD) AST: 82.5 ± 29.6 U/L
  Plasma biochemistry (Mean ± SD) Amy: 780.2 ± 70.1 U/L
  Plasma biochemistry (Mean ± SD) BUN: 12.3 ± 2.5 mg/dL
  Plasma biochemistry (Mean ± SD) Chol: 182.0 ± 38.8 mg/dL
  Plasma biochemistry (Mean ± SD) Gluc: 367.3 ± 69.0 mg/dL
  Plasma biochemistry (Mean ± SD) T.Bili: 0.27 ± 0.05 mg/dL
Subchronic [8]; [13]
  Plasma biochemistry (Mean ± SD) ALB: 2.3 ± 0.3 g/dL
  Plasma biochemistry (Mean ± SD) ALP: 45.5 ± 9.1 U/L
  Plasma biochemistry (Mean ± SD) ALT: 21.0 ± 7.6 U/L
  Plasma biochemistry (Mean ± SD) AST: 72.3 ± 29.9 U/L
  Plasma biochemistry (Mean ± SD) Amy: 668.0 ± 117.1 U/L
  Plasma biochemistry (Mean ± SD) BUN: 14.0 ± 2.2 mg/dL
  Plasma biochemistry (Mean ± SD) Chol: 161.0 ± 20.5 mg/dL
  Plasma biochemistry (Mean ± SD) Gluc: 408.3 ± 130.0 mg/dL
  Plasma biochemistry (Mean ± SD) T.Bili: 0.32 ± 0.10 mg/dL
[9]
  AUC(0-t): 193 µg·h/mL
